Results from PMC8269116 (Journal of psychopharmacology (Oxford, England), 2019).
Several values for one entry are separate records, joined by “and”; a condition that tells them apart may be missing. Equal values may be shown once. Read-outs that look alike come from different tables or passages of the source.

Columns and labels:
[1] = target: T1, NET (Homo sapiens, UniProt P23975); experiment: [3H]norepinephrine uptake inhibition in HEK 293 cells overexpressing human NET; format: cell-based
[2] = target: T2, DAT (Homo sapiens, UniProt Q01959); experiment: [3H]dopamine uptake inhibition in HEK 293 cells overexpressing human DAT; format: cell-based; settings: for DAT/SERT ratio: 1/DAT IC50 : 1/SERT IC50, mean and 95% confidence interval
[3] = target: human 5-HT transporter (SERT) (Homo sapiens, UniProt P31645); experiment: [3H]5-HT uptake inhibition in HEK 293 cells overexpressing human SERT; format: cell-based
[4] = target: T1, NET; experiment: Radioligand binding, N-methyl-[3H]nisoxetine displacement
[5] = target: T2, DAT; experiment: Radioligand binding, [3H]WIN35,428 displacement
[6] = target: SERT (Homo sapiens, UniProt P31645); experiment: Radioligand binding, [3H]citalopram displacement
[7] = target: dopamine D2 receptors (Homo sapiens, UniProt P14416); experiment: Radioligand binding, [3H]spiperone displacement
[8] = target: T3, α1 adrenergic receptor (α1A) (Homo sapiens, UniProt P35348); experiment: Radioligand binding, [3H]prazosin displacement
T3 sequence (P35348 1-466): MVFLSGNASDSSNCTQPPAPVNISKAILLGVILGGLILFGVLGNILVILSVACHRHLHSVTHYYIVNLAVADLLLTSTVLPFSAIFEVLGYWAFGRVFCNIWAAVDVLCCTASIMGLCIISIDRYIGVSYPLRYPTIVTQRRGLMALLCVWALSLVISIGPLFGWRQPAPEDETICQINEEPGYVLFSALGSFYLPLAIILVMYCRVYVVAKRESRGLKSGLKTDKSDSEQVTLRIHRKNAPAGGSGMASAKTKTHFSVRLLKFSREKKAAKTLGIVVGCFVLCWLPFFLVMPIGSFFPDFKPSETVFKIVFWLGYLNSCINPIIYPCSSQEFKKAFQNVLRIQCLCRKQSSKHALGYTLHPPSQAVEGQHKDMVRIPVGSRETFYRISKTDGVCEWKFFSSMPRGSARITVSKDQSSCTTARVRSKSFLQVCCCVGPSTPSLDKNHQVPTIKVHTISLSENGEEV

[9] = target: T4, α2 adrenergic receptor (α2A) (Homo sapiens, UniProt P08913); experiment: Radioligand binding, [3H]rauwolscine displacement
T4 sequence (P08913 1-465): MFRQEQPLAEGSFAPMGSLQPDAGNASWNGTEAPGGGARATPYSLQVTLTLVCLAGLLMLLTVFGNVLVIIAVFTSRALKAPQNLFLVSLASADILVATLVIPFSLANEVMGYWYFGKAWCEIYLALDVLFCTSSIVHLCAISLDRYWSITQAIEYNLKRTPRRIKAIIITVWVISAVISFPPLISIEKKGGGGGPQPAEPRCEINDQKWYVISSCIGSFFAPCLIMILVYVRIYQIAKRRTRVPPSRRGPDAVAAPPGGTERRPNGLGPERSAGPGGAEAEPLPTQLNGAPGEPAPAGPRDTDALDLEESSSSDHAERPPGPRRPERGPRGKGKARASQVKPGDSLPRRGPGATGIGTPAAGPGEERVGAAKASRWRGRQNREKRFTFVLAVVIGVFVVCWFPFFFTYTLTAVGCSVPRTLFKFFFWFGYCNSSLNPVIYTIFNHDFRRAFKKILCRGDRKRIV

[10] = target: T5, 5-HT1A receptor (Homo sapiens, UniProt P08908); experiment: Radioligand binding, [3H]8-hydroxy-2-
T5 sequence (P08908 1-422): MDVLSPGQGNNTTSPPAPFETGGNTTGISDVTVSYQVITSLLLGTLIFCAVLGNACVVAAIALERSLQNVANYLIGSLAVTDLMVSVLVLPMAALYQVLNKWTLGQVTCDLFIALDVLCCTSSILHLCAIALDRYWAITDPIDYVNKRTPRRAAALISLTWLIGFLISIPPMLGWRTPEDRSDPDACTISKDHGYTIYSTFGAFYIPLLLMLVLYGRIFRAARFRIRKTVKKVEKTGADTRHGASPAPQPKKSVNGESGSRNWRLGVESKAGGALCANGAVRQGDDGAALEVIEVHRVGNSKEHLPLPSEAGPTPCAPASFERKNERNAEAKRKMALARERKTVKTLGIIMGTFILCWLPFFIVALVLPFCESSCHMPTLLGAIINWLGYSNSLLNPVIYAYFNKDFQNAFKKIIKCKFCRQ

[11] = target: 5-HT2A receptor (Homo sapiens, UniProt P28223); experiment: Radioligand binding, [3H]ketanserin displacement
[12] = target: T6, 5-HT2C receptor (Homo sapiens, UniProt P28335); experiment: biochemical; format: binding
T6 sequence (P28335 33-458): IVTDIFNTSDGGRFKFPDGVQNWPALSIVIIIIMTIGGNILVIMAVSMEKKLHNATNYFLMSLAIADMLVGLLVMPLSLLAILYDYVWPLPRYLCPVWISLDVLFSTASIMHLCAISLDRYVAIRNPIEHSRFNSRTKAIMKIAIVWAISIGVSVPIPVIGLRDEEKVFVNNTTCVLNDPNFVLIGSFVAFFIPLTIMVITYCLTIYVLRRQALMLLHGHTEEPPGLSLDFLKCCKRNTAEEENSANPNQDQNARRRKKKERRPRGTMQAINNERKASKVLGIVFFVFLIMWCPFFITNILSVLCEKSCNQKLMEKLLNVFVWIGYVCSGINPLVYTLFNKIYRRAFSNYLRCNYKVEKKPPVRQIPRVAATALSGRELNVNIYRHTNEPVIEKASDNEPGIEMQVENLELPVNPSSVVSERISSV

[13] = target: rat TAAR1 (Rattus norvegicus, UniProt Q923Y9); experiment: Radioligand binding, [3H]RO5166017 displacement
[14] = target: mouse TAAR1 (Mus musculus, UniProt Q923Y8); experiment: Radioligand binding, [3H]RO5166017 displacement
[15] = rat plasma, subcutaneous methylone; ref Elmore et al., 2017; cited from earlier work
[16] = after subcutaneous injection of methylone; ref Stefkova et al., 2017; cited from earlier work
[17] = ref Lopez-Arnau et al., 2013, cited from earlier work
[18] = target: T7, human TAAR1 (Homo sapiens, UniProt Q96RJ0); experiment: Human TAAR1 activation, cAMP assay in HEK 293 cells; format: cell-based
T7 sequence (Q96RJ0 1-339): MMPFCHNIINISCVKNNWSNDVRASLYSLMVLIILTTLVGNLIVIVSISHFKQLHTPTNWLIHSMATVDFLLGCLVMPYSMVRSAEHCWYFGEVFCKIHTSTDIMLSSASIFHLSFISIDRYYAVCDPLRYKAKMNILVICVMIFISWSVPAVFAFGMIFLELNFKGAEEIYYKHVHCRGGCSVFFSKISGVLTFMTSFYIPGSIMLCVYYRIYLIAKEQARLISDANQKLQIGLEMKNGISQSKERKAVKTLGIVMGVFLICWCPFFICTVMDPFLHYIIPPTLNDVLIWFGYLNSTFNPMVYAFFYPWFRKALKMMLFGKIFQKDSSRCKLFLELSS
Method in brief: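 Recombinant HEK 293 cells expressing human TAAR1 were pelleted, resuspended, seeded at 80,000/well and incubated 20 h at 37 °C. After a PBS wash, the cells were preincubated 60 min at 37 °C in KRB with 1 mM IBMX. Test compound (300 pM–30 μM, duplicate), β-phenylethylamine (maximal response) or basal control was added for 40 min at 37 °C. Cells were lysed 120 min at RT with Ru-cAMP Alexa700 anti-cAMP antibody mix, and fluorescence was read against a per-plate cAMP standard curve (0.13 nM–10 μM).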

[19] = target: human 5-HT2B receptor (Homo sapiens, UniProt P41595); experiment: 5-HT2B receptor activation, FLIPR calcium assay in HEK 293 cells; format: cell-based
[20] = healthy human subjects, oral MDMA; ref Schmid et al., 2016; cited from earlier work
[21] = read-out: SERT IC50, 5-HT uptake inhibition, mean and 95% confidence interval
[22] = read-out: SERT Ki, mean±SD, n=3
[23] = read-out: 5-HT1A Ki, mean±SD, n=3
[24] = read-out: 5-HT2A Ki, mean±SD, n=3
[25] = read-out: 5-HT2c Ki, mean±SD, n=3
[26] = read-out: TAAR1rat Ki, mean±SD, n=3
[27] = read-out: TAAR1mouse Ki, mean±SD, n=3

Sequence of SERT (P31645 whole entry): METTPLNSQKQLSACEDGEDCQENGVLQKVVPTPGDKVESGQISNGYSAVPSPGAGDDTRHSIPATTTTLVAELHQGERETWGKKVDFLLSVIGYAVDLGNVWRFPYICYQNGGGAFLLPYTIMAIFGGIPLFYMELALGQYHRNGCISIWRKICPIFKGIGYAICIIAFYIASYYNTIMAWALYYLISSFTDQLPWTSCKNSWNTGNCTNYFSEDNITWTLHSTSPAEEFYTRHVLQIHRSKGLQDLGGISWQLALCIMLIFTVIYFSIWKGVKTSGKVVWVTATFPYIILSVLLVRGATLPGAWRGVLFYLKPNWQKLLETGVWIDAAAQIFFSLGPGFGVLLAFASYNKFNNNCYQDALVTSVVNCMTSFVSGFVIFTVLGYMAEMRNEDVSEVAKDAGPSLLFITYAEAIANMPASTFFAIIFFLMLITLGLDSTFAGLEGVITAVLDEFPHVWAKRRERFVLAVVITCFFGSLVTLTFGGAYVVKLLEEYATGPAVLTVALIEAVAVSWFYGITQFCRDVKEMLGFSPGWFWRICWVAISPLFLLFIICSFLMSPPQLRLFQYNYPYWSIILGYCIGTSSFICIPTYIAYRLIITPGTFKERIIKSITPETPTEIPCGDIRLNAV
Sequence of human 5-HT transporter (SERT) (P31645 whole entry): as above
Sequence of dopamine D2 receptors (P14416 whole entry): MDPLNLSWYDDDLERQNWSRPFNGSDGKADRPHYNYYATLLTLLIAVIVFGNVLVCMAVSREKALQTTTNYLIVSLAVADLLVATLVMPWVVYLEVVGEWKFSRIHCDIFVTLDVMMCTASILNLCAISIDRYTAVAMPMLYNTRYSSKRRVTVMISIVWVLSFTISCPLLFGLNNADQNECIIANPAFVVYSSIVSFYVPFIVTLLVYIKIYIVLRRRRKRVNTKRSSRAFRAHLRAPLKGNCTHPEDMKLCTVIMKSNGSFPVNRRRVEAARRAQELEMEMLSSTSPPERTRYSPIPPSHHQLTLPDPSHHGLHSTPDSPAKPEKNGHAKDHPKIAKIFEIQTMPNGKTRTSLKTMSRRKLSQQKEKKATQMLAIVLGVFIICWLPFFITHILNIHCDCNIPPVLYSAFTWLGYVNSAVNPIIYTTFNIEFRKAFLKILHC
T1 sequence (P23975 whole entry): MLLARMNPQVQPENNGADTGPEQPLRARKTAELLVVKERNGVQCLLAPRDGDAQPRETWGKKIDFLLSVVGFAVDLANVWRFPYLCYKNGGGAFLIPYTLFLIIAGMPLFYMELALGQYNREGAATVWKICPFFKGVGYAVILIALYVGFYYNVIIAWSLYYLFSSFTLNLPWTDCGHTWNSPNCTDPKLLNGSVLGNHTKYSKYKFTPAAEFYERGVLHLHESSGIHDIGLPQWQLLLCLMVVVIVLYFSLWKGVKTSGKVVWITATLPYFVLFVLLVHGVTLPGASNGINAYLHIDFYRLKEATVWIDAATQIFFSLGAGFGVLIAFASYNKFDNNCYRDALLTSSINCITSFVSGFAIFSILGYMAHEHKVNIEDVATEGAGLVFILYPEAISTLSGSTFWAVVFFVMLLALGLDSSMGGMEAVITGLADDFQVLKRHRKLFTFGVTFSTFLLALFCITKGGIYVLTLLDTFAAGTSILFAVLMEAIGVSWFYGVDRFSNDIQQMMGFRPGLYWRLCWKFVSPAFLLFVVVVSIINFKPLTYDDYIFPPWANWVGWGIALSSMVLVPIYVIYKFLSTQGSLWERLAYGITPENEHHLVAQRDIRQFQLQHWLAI
Sequence of 5-HT2A receptor (P28223 whole entry): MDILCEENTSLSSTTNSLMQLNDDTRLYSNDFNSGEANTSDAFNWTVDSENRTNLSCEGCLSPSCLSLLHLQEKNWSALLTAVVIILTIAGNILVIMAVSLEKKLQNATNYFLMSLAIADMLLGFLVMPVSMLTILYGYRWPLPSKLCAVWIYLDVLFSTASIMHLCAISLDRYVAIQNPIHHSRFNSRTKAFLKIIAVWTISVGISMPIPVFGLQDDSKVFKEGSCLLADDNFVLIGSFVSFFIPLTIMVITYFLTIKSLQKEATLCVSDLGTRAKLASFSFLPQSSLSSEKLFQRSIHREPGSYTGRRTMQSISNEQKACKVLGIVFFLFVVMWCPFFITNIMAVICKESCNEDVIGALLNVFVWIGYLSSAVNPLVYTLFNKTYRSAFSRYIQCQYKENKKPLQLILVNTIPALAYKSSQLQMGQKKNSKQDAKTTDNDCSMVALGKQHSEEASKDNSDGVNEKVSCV
Sequence of mouse TAAR1 (Q923Y8 whole entry): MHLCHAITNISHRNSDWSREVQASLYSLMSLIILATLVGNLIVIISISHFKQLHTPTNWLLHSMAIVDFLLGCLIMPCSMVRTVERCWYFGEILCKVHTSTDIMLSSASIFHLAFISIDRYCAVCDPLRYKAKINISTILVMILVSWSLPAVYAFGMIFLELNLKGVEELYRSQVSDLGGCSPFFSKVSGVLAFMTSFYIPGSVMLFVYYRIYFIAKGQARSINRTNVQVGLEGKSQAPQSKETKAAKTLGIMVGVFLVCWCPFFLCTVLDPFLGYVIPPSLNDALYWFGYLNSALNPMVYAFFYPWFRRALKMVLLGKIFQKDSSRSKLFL
T2 sequence (Q01959 whole entry): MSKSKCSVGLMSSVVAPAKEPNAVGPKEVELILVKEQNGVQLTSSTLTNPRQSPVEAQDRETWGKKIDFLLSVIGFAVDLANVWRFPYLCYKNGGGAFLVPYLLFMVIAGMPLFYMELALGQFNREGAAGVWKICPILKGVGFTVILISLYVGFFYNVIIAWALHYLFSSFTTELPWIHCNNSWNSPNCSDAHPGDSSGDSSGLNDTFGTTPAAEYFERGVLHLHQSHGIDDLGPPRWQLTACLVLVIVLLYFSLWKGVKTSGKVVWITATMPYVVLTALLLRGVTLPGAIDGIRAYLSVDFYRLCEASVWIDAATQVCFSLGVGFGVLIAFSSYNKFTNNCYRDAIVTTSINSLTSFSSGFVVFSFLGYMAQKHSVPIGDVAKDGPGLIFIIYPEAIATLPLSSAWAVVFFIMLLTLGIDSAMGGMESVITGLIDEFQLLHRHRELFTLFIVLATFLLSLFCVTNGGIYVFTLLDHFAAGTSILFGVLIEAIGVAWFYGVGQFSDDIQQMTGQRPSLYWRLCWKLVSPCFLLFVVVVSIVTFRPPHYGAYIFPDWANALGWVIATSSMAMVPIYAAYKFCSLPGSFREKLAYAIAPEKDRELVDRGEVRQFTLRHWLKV
Sequence of rat TAAR1 (Q923Y9 whole entry): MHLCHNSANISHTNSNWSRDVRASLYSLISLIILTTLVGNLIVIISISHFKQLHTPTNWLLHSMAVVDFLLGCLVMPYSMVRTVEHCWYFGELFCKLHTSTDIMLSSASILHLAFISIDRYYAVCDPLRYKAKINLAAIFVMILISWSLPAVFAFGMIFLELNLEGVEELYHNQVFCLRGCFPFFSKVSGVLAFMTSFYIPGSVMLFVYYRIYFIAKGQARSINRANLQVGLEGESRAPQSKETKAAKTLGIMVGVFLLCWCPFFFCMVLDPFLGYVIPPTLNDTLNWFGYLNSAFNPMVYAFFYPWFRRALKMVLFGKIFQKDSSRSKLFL
Sequence of human 5-HT2B receptor (P41595 whole entry): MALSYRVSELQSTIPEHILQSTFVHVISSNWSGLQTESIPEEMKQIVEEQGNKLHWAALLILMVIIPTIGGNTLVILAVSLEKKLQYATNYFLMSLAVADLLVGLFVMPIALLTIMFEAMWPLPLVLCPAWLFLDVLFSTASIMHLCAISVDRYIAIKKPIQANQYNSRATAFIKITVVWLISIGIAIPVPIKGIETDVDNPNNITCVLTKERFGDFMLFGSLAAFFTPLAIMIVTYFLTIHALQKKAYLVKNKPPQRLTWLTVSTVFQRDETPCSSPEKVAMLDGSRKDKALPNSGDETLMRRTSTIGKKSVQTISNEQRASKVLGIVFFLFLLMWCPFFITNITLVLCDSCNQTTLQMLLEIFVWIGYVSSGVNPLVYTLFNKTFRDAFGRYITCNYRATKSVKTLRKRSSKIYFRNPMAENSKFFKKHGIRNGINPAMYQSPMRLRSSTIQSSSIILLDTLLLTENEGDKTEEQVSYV

Structure (SMILES)	IC50 [1] [µM]	IC50 [2] [µM]	IC50 [3] [µM]	Ki [4] [µM]	Ki [5] [µM]	Ki [6] [µM]	Ki [7] [µM]	Ki [8] [µM]	Ki [9] [µM]	Ki [10] [µM]	Ki [11] [µM]	Ki [12] [µM]	Ki [13] [µM]	Ki [14] [µM]	DAT/SERT ratio [2]	IC50 [3, 21] [µM]	Ki ([4]; read-out: NET Ki, mean±SD, n=3) [µM]	Ki ([5]; read-out: DAT Ki, mean±SD, n=3) [µM]	Ki [6, 22] [µM]	Ki ([7]; read-out: D2 Ki, mean±SD, n=3) [µM]	other results
CC(N)Cc1ccc(O)c(O)c1 (stereo not shown) [HHA, 3,4-Dihydroxyamphetamine]	0.18	9.6	63	0.79 ± 0.3	2.9 ± 0.3	> 7.4	> 13	> 9.5	2 ± 0.4	> 18	9.2 ± 1.7	> 5.1	1.9 ± 0.4	1.4 ± 0.2							increase of dopamine uptake ([2]; anomalous increase at some concentrations, non-sigmoidal curves): more than 200%
CNC(C)C(=O)c1ccc2c(c1)OCO2 (stereo not shown) [Methylone, 3,4-methylenedioxymethcathinone, reference compound]	0.56	6.6	18	> 8.7	2.3 ± 0.1	> 7.5	> 13	> 9.5	> 5	> 17	> 12	> 14	> 5	> 4.7	2.7 (1.9–3.8)						time at which Cmax was reached [15]: 15 min; brain vs. serum concentration, times higher [16]: approximately five; time of maximum brain and serum concentrations [16]: 30 min; Tmax ([17]; 15 mg/kg oral dose): 30 min; Tmax ([17]; 30 mg/kg oral dose): 60 min
COc1cc(CC(C)N)ccc1O (stereo not shown) [HMA, 4-hydroxy-3-methyoxyamphetamine]															270 (96–830)	35	> 8.8	> 8.5	> 7.4	> 13	maximum dopamine transporter inhibition ([2]; partial inhibition of dopamine uptake): 66%; Ki ([8]; read-out: α1A Ki, mean±SD, n=3): > 9.5 µM; Ki ([9]; read-out: α2A Ki, mean±SD, n=3): > 4.7 µM; Ki [10, 23]: > 18 µM; Ki [11, 24]: > 12 µM; Ki [12, 25]: > 5.1 µM; Ki [13, 26]: 0.15 ± 0.02 µM; Ki [14, 27]: 0.05 ± 0.02 µM; EC50 ([18]; read-out: human TAAR1 activation EC50): 10.4 µM and 10 µM; human TAAR1 activation efficacy ([18]; β-phenylethylamine as maximal response): 51 ± 12%
CC(N)Cc1ccc2c(c1)OCO2 (stereo not shown) [MDA, 3,4-methylenedioxyamphetamine, reference compound]	0.38	17	4.3	> 8.8	> 8.5	> 7.4	> 13	8.8 ± 0.6	2.6 ± 0.1	9 ± 0.8	3.2 ± 0.8		0.22 ± 0.03	0.18 ± 0.03							EC50 [19]: 0.2 ± 0.01 µM; 5-HT2B receptor activation efficacy ([19]; relative to 5-HT activity defined as 100%): 51 ± 7%; Cmax as % of the Cmax of MDMA [20]: 4–8%
CNC(C)Cc1ccc(O)c(OC)c1 (stereo not shown) [HMMA, 4-hydroxy-3-methoxymethamphetamine]															3.6 (1.4–8.9)	20	> 8.8	> 8.5	> 7.4	> 13	Ki ([8]; read-out: α1A Ki, mean±SD, n=3): > 9.5 µM; Ki ([9]; read-out: α2A Ki, mean±SD, n=3): > 4.7 µM; Ki [10, 23]: > 18 µM; Ki [11, 24]: > 12 µM; Ki [12, 25]: > 5.1 µM; Ki [13, 26]: 0.25 ± 0.04 µM; Ki [14, 27]: 0.45 ± 0.05 µM; Cmax as % of the Cmax of MDMA [20]: 9–48%; Cmax of unconjugated form as % of the Cmax of MDMA [20]: 1–3%
